From PubChem
SKKanGAS inh – S. pyogenes SKKanGAS growth inhibitors in kanamycin, primary screen, streptokinase expression inhibitor project, SKKanGAS strain, BacTiter-Glo luminescence; 1.3% of 300,000 active; inhibition, % at 7.5 µM; 6 h;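 active means mean replicate score, as percent of positive control median, at least 50; inconclusive means mean below 50 but one replicate at or above 50; inactive means mean and every replicate below 50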;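 further: strain carries kanamycin resistance gene driven by streptokinase promoter and grows in 40 µg/ml kanamycin; loss of luminescence reflects streptokinase promoter inhibition or plain growth inhibition; 0% = median of DMSO wells and 100% = positive control at its reference dose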
Mdm2-MdmX inh – inhibitors of human Mdm2-MdmX association, primary screen, cell-based, luminescence, split luciferase, SaOS-2, uHTS | Protein Mdm4 (Homo sapiens) + E3 ubiquitin-protein ligase Mdm2 (Homo sapiens), … | inhibition, % at 8 µM | 3% of 330,000 active | SaOS-2 split-luciferase Mdm2/MdmX complementation;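 active means inhibition of at least 50% at 8 µM in the primary screen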
Target sequence (O15151 whole entry, looked up): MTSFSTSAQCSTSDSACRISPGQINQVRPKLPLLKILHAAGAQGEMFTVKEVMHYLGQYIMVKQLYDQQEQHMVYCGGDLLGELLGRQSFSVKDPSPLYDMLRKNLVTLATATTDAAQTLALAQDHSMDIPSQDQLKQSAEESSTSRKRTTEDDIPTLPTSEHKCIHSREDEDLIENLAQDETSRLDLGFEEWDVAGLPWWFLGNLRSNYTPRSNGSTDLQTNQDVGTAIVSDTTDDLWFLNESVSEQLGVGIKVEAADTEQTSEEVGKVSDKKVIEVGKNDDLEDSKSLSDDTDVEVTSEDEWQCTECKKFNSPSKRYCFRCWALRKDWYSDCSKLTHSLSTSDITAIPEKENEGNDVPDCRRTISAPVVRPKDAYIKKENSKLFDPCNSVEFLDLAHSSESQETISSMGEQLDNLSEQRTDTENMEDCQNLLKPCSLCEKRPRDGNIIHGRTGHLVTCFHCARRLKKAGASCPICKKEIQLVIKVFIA
Target sequence (Q00987 whole entry, looked up): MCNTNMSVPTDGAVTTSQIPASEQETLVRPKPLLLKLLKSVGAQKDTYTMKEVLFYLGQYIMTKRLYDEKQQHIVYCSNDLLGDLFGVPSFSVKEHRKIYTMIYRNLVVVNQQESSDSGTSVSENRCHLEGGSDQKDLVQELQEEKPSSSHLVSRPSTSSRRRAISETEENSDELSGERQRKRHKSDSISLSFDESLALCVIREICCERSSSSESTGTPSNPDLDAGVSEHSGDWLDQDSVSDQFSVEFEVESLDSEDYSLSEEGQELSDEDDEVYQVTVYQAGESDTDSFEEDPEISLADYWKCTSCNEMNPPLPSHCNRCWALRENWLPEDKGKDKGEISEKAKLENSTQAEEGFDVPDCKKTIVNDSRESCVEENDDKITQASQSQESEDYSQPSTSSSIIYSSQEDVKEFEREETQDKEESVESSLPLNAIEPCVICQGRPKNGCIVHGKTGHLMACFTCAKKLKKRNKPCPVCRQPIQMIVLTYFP
CSC inhib – cancer stem cell viability inhibitors, primary screen, luminescence; cancer stem cell-like cells viability; AID 2717, 2010; inhibition, % at 7.5 µM; 1.1% of 300,000 active; in the data active means inhibition above about 75%; inconclusive means no clear call, values can overlap the other calls; tested in HMLE shEcad cells
T cruzi repl – inhibitors of intracellular T. cruzi growth, primary screen, luminescence, NIH3T3 host cells. T. cruzi beta-gal in NIH3T3, 90 h. inhibition, % (no concentration beside the values). 1.4% of 300,000 active. AID 1885, 2009;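 active means mean inhibition across valid replicates above about 55%, limit read from the data; inconclusive means mean below that limit but half or more replicates reach it; inactive means mean below it, under half of replicates reach it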;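 further: signal also drops with host cell toxicity which is not excluded here; 0% = plate median of DMSO wells and 100% = zero luminescence signal; higher percent means less beta-gal luminescence so fewer parasites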
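System – NIH/3T3 host cells with β-galactosidase reporter T. cruzi · Doses – single 50 nL compound addition per well in DMSO · Reagent – 5000 T. cruzi trypomastigotes/well · Medium – Low-serum DMEM with 2% FBS · Timing – ≥90 h infection period, 3 h prior cell attachment · Evaluation – parasite load inhibition, % · Technique – GalScreen luminescence, 60 min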
Calb FLC – C. albicans growth inhibition with fluconazole, primary screen, CaCi-2 strain, Alamar Blue fluorescence; C. albicans CaCi-2 (fluconazole-resistant clinical isolate) + fluconazole, 48 h; growth inhibition, % (concentration not given with the values); 0.57% of 300,000 active; AID 1979, 2009;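 active means growth inhibition above about 58% in most replicates, limit read from the data, passing the limit was not always enough; inconclusive means exactly half the replicates above a set limit; inactive means most replicates below a set limit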;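 further: all wells also contain fluconazole at 8 µg/ml as a sub-toxic cotreatment; 0% = median of DMSO wells and 100% = median of geldanamycin control wells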
Beta cell apopt – inhibitors of cytokine-induced beta cell apoptosis, primary screen, luminescence | INS-1E cytokine-induced death, ATP luminescence, 48 h; percent of positive-control rescue, neutral wells zero | protection from apoptosis, % (concentration not given with the values) | 0.8% of 300,000 active | AID 435005, 2010;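 active means Every replicate reaches about 75%, or at least half do and their mean reaches it too, limit read from the data; inconclusive means At least half of replicates reach the limit but their mean does not; inactive means Under half of replicates reach the limit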;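 further: 0% = cytokine-treated negative control wells and 100% = positive control rescue; higher means more ATP so stronger rescue from cytokine killing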
Mdm2-MdmX conf – Mdm2-MdmX complex disruptors, retested hits, confirmation, luminescence, single concentration. shares compounds with Mdm2-MdmX inh. Mdm2-MdmX binding, luminescent assay. inhibition, % at 8 µM. 55% of 10,000 active; in the data active means inhibition above about 40%
FLuc counter – full-length luciferase signal inhibition, confirmation, counter-screen for Mdm2/MdmX interaction inhibitor project, cell-based, single concentration, SaOS-2 | shares compounds with Mdm2-MdmX inh | SaOS-2 full-length luciferase counterscreen, luminescence | inhibition, % at 8 µM | 77% of 6,200 active;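 active means mean inhibition at 8 µM reaching about 37%, which flags the compound as non-specific, limit read from the data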;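 further: p53-null SaOS-2 cells with luciferase driven by a doxycycline-inducible promoter; compound on cells about two nights before reading with doxycycline added after day one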
The depositor's hits bear a star; ? = inconclusive; · = no result given. This is a sample that favours compounds with a hit; in the whole collection about 5.7% have one here.

SMILES	SKKanGAS inh	Mdm2-MdmX inh	CSC inhib	T cruzi repl	Calb FLC	Beta cell apopt	Mdm2-MdmX conf	FLuc counter
C[C@@H]1CC=C[C@@H]2[C@H]1C(=O)N(Cc1ccccc1)[C@H]2c1cccc(Br)c1	·	65*	·	·	·	·	11	·
CCCNC(=O)C(=O)Nc1ccc2c(c1)N(S(=O)(=O)c1cccs1)CCC2	31	50*	·	11	7	8	69*	60*
CC(=O)c1ccc(NS(=O)(=O)c2cc(-c3cnc(C4CC4)o3)ccc2C)cc1	8	44	·	11	-5	·	·	·
Cn1c(=O)c(C(=O)NCC2CCCO2)c(O)c2ccccc21 (stereo not drawn)	-11	78*	3	2	29	-2	45*	22
COc1cccc(C(=O)Nc2ccc(-c3nc4ccccc4o3)c(O)c2)c1	28	10	22	19	0	10	·	·
COc1ccc(CN2CCC(n3nccc3NC(=O)CCc3ccccc3)CC2)c(C)c1C	14	37	·	21	-15	·	·	·
CC1COc2ccccc2N1S(=O)(=O)c1ccc(Cl)cc1 (stereo not drawn)	0	6	-12	2	-4	-9	·	·
O=C(Nc1cccc(-c2cn3ccccc3n2)c1)c1cc2ccccc2oc1=O	4	100*	5	26	-16	9	21	·
CCOC(=O)COc1ccc(/C=C2\NC(=S)N(CC)C2=O)cc1	-11	-13	6	-38	-2	-5	·	·
COc1ccccc1[C@@]1(C)ON(c2ccccc2C(F)(F)F)C1=O	·	89*	58	·	·	-9	80*	32
COC(=O)C1=C(C)N(Cc2ccccc2)C(=NCCc2cccnc2)N[C@H]1c1ccc(Br)cc1	·	85*	-4	·	·	2	47*	54*
CC(C)C[C@H](NC(=O)c1nc[nH]c1C(=O)N[C@@H](CCCCNC(=O)OC(C)(C)C)C(=O)OC(C)(C)C)C(=O)OC(C)(C)C	40	73*	60	21	3	27	-17	·
CNC(=O)C(C)Sc1ccc(S(=O)(=O)N2CCOCC2)cn1 (stereo not drawn)	·	-2	17	·	·	0	·	·
O=c1c2sccc2nc(SCc2cc(=O)n3ccccc3n2)n1Cc1ccccn1	4	-72	-2	9	6	-5	·	·
COC(=O)c1ccc(C(NC(=O)OCc2ccccc2)/C(F)=C/[C@@H](C)C(=O)NCc2ccc(OC)c(OC)c2)cc1 (stereo partly drawn)	·	89*	0	·	·	4	5	·
S=C(Nc1cc(Cl)cc(Cl)c1)NC1CCN(Cc2ccccc2)CC1	16	95*	75*	45	-7	-6	34	·
Cc1cc2c(cc1C)C(c1ccccc1Br)CC(=O)N2 (stereo not drawn)	24	17	7	26	-3	-2	·	·
COc1ccc(/C=C/C(=O)NC(=S)NNC(=O)c2cnccn2)cc1	80*	74*	98*	65*	3	76*	53*	53*
O=S(=O)(CCC1CCCCN1)c1ccccc1 (stereo not drawn)	-3	-7	-7	-10	-3	1	·	·
C/C(=C\c1ccccc1)C(=O)NCCCn1ccnc1	3	-1	-8	-23	22	6	·	·
CCCn1ncc(CN2CCC(CO)(CC3CCCCO3)CC2)c1C (stereo not drawn)	3	-4	-3	-1	-9	-6	·	·
COc1ccc(C(CCN2CCCC(C)C2)c2c(OC)cc(OC)c3c(-c4ccccc4)cc(=O)oc23)cc1 (stereo not drawn)	10	100*	27	45	-14	51	17	·
CCn1c(Oc2ccccc2F)nc2c1c(=O)n(C)c(=O)n2C	22	68*	-8	3	7	-14	66*	23
COc1cc(NC(=O)CSc2ccc(-c3ccccn3)nn2)cc(OC)c1	-3	65*	-13	26	-4	30	59*	57*
NC(=O)c1ccccc1NC(=O)C(c1ccccc1)c1ccccc1	-3	9	10	5	-3	·	·	·
SMILES	SKKanGAS inh	Mdm2-MdmX inh	CSC inhib	T cruzi repl	Calb FLC	Beta cell apopt	Mdm2-MdmX conf	FLuc counter
O=C1/C(=C/c2cccc(Br)c2)SC(=S)N1/N=C/c1cc([N+](=O)[O-])ccc1O	-1	1	17	10	8	10	·	·
CC(=O)N(C)c1ccc(NC(=O)C(Sc2ccccc2)c2ccccc2)cc1 (stereo not drawn)	-2	8	9	2	-4	·	·	·
Cc1ccc(Nc2nc(NCCO)c3ccccc3n2)cc1C	5	55*	·	32	-2	·	25	·
Cc1ccc(Nc2c(-c3ccccn3)nc3ccc(C)cn23)cc1	97*	74*	112*	45	?	97*	90*	52*
COc1ccc(-n2nc([N+](=O)[O-])c(=NCCc3ccc(C)cc3)n2O)cc1	2	-17	·	50	11	3	·	·
CCC1CCCCN1S(=O)(=O)c1ccc(NC(=O)c2nc(S(C)(=O)=O)ncc2Cl)cc1 (stereo not drawn)	51*	97*	115*	40	-7	108*	100*	1
CC(=O)n1cc([C@@H]2C=C(C(=O)N3CCOCC3)O[C@H](OCc3ccc(CO)cc3)C2)c2ccccc21	4	-1	3	26	2	-2	·	·
O=C(NC(Cc1ccccc1)C(=O)O)/C(=C/c1cccc([N+](=O)[O-])c1)NC(=O)c1cccc(Br)c1 (stereo not drawn)	6	0	5	2	4	·	·	·
O=C(O)CCN1C(=O)c2ccc(NC(=O)CCc3ccccc3)cc2C1=O	2	20	-18	-5	2	-1	·	·
CC(C)(C)c1ccc(S(=O)(=O)N2CCN(CC(=O)NC(=O)NC3CCCCC3)CC2)cc1	2	27	9	23	-5	9	·	·
CCOC(=O)N1CCN(S(=O)(=O)c2ccc(C(=O)NNc3nc4c(C)cccc4s3)cc2)CC1	22	53*	·	44	0	55	41*	47*
Cc1cc(C(=O)NCc2ccc(F)cc2)n(-c2ccccc2)n1	-3	3	-1	-8	1	0	·	·
COC(=O)c1c(NC(=O)c2ccccc2N(C)S(=O)(=O)c2ccccc2)sc2c1CCCC2	17	·	·	16	-4	·	·	·
COC(=O)C1=C(C)N(Cc2ccccc2)C(=NCC(C)C)N[C@H]1c1cccc(C(F)(F)F)c1	·	99*	31	·	·	29	51*	26
COc1cccc(/C=C/C(=O)OCC(=O)NCCCc2ccccc2)c1OC	·	21	-12	·	·	1	·	·
O=C(NNc1ccccn1)C(c1ccccc1)c1ccccc1	5	22	-18	7	1	0	·	·
